ChEMBL document CHEMBL1155228, “Novel triazole ribonucleoside down-regulates heat shock protein 27 and induces potent anticancer activity on drug-resistant pancreatic cancer” (J Med Chem, 2009)
Calls of active or inactive are those of the source. The rule behind the calls is not given here.

Experiments:
MIA PaCa-2 [1] = experiment: Inhibition of chemoresistant human MIAPaCa2 cell proliferation after 48 hrs by MTT assay; format: functional
How it was run: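 MiaPaCa-2 cells in DMEM with 10% FBS seeded at 15 000/well and left to attach overnight. Medium replaced with fresh medium holding a range of concentrations, or medium alone; gemcitabine control. Incubated 48 h at 37 °C, 5% CO₂, and viable cells measured by MTT. Mean ± SE of three independent experiments.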

MIA PaCa-2 [2] = experiment: Inhibition of Hsp27 mRNA expression in chemoresistant human MIAPaCa2 cells after 24 hrs by RT-PCR analysis; format: functional
How it was run: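 MiaPaCa-2 cells treated 24 h. Total RNA isolated by TRIzol and reverse-transcribed. SYBR Green real-time PCR run with Hsp27 primers: 45 cycles of 95 °C 5 s, 57 °C 6 s, 72 °C 12 s, followed by a melting curve. Normalized to 18S rRNA; each sample in triplicate.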

MIA PaCa-2 [3] = experiment: Induction of apoptosis in chemoresistant human MIAPaCa2 cells assessed as increase in caspase 3/7 activation after 48 hrs […] relative to control; format: functional
MIA PaCa-2 [4] = experiment: Inhibition of Hsp27 protein expression in chemoresistant human MIAPaCa2 cells by alexa fluor 488 staining-based immunofluorescence assay; format: functional, cell-based
How it was run: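 Treated and untreated MiaPaCa-2 cells fixed in 4% paraformaldehyde and permeabilized with 1% Triton. Incubated with mouse anti-Hsp27 monoclonal (1:500) overnight at 4 °C, blocked in BSA/PBS, then Alexa Fluor 488 secondary (1:750). Nuclei stained with DAPI for imaging.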

MIA PaCa-2 [5] = experiment: Induction of necrosis in chemoresistant human MIAPaCa2 cells assessed as cell membrane damage associated LDH release up to 300 um after 1 hr; format: functional
How it was run: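 MiaPaCa-2 cells seeded at 15 000/well; 24 h later exposed to compound in DMSO for 1 h. LDH reaction mixture added 1:1 and incubated 10 min at 25 °C. Lysis buffer set as 100% release and medium as 0%. Result is released LDH over total cellular LDH; triplicate.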

MIA PaCa-2 [6] = experiment: Inhibition of DNA synthesis in chemoresistant human MIAPaCa2 cells assessed as incorporation of [3H]thymidine into DNA after 4 hrs by liquid scintillation counting; format: functional
How it was run: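 MiaPaCa-2 cells seeded at 15 000/well and treated in exponential growth for 4 h, with gemcitabine as comparator. Then labelled with [³H]thymidine (10 μCi/mL) for 6 h at 37 °C, 5% CO₂. Cells harvested and incorporated radioactivity measured by liquid scintillation counting.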

Mus musculus [7] = experiment: Toxicity in nude mouse xenografted with human MIAPaCa2 cells assessed as weight loss at 150 mg/kg, ip administered measured after 3 weeks; settings: in vivo, 504 h
MIA PaCa-2 [8] = experiment: Antitumor activity against human MIAPaCa2 cells xenografted in nude mouse assessed as reduction in tumor volume at 150 mg/kg, ip administered measured after 3 weeks; parameters: scale not given: the % may be the effect or the level left; settings: route intraperitoneal
MIA PaCa-2 [9] = experiment: Induction of apoptosis in chemoresistant human MIAPaCa2 cells assessed as increase in caspase 3/7 activation after 48 hrs by […] relative to gemcitabine; format: functional
How it was run: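 MiaPaCa-2 cells seeded at 15 000/well; 24 h later treated for 48 h, with gemcitabine and no-treatment controls. Apo-ONE homogeneous caspase-3/7 reagent added 1:1 to culture, containing fluorogenic Z-DEVD-R110 substrate. Incubated 30 min at room temperature, then fluorescence read. Triplicate.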

Mus musculus [10] = experiment: Toxicity in nude mouse xenografted with human MIAPaCa2 cells assessed as normal growth and behavior at 150 mg/kg, ip administered measured after 3 weeks; settings: in vivo, 504 h
MIA PaCa-2 [11] = experiment: Induction of apoptosis in chemoresistant human MIAPaCa2 cells assessed as increase in cell accumulation at sub-G1/G0 phase after 48 hrs by FACS analysis relative to control; format: functional
How it was run: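 MiaPaCa-2 cells treated 48 h, with untreated and gemcitabine controls. Cells trypsinized, PBS-washed and fixed overnight at 4 °C in cold 70% ethanol. Treated with RNase (500 μg/mL) and stained with propidium iodide (50 μg/mL). Sub-G1/G0 fraction read by flow cytometry on 10⁶ cells; triplicate.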

MIA PaCa-2 [12] = experiment: Induction of necrosis in chemoresistant human MIAPaCa2 cells up to 12 hrs by 7-aminoactinomycin D staining-based FACS analysis; format: functional
How it was run: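 MiaPaCa-2 cells seeded at 500 000 per 6 cm dish and left overnight, then treated or left untreated for 3, 6 and 12 h. Stained with 7-AAD for 15 min at 25 °C, then read immediately by flow cytometry; triplicate.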

MIA PaCa-2 [13] = experiment: Inhibition of Hsp27 protein expression in chemoresistant human MIAPaCa2 cells after 48 hrs by Western blotting; format: functional, cell-based
How it was run: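 MiaPaCa-2 cells treated and harvested at 48 h. Lysates loaded at 15 μg protein and blotted with rabbit polyclonal anti-human Hsp27 (1:5000) and vinculin reference (1:2000). Detected by enhanced chemiluminescence and band intensities quantified against untreated control.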

MIA PaCa-2 [14] = experiment: Induction of apoptosis in chemoresistant human MIAPaCa2 cells assessed as increase in DNA/histone nucleosome release after 48 hrs by ELISA relative to control; format: functional
How it was run: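 MiaPaCa-2 cells seeded at 15 000/well for 24 h, then treated or left untreated for 48 h. Cells lysed after centrifugation at 200g. Supernatant put on streptavidin plate with biotin anti-histone and peroxidase anti-DNA antibodies, 2 h at room temperature. After washes, substrate added for 20 min and read at 405 nm. Expressed as fold increase in absorbance over control; triplicate.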

## CCCCCC#Cc1nc(C(N)=O)n([C@@H]2O[C@H](CO)[C@@H](O)[C@H]2O)n1
MIA PaCa-2 [1]
  inhibition: inactive

## Cc1ccc(C#Cc2nc(C(N)=O)n([C@@H]3O[C@H](CO)[C@@H](O)[C@H]3O)n2)cc1
MIA PaCa-2 [1]
  inhibition: inactive

## NC(=O)c1nc(C#Cc2ccc(C(F)(F)F)cc2)nn1[C@@H]1O[C@H](CO)[C@@H](O)[C@H]1O
MIA PaCa-2 [1]
  inhibition: inactive

## CCCCCc1ccc(CCc2nc(C(N)=O)n([C@@H]3O[C@H](CO)[C@@H](O)[C@H]3O)n2)cc1
MIA PaCa-2 [1]
  inhibition: inactive

## CCCc1ccc(C#Cc2nc(C(N)=O)n([C@@H]3O[C@H](CO)[C@@H](O)[C@H]3O)n2)cc1
MIA PaCa-2 [1]
  inhibition: inactive

## CCCCCc1ccc(-c2cn(-c3nc(C(N)=O)n([C@@H]4O[C@H](CO)[C@@H](O)[C@H]4O)n3)nn2)cc1
MIA PaCa-2 [1]
  inhibition: inactive

## CCCCCc1ccc(C#Cc2nc(C(N)=O)n([C@@H]3O[C@H](CO)[C@@H](O)[C@H]3O)n2)cc1
MIA PaCa-2 [2]
  inhibition (INH): 80%
MIA PaCa-2 [3]
  fold change (FC): 30
MIA PaCa-2 [4]
  inhibition: Active
MIA PaCa-2 [5]
  Activity: <2%
MIA PaCa-2 [6]
  inhibition: inactive
Mus musculus [7]
  Activity: Non-toxic
MIA PaCa-2 [8]
  Activity: 50%
MIA PaCa-2 [9]
  fold change (FC): 12
Mus musculus [10]
  Activity: Non-toxic
MIA PaCa-2 [11]
  fold change (FC): 14
MIA PaCa-2 [12]
  Activity: <2%
MIA PaCa-2 [13]
  inhibition: Active
MIA PaCa-2 [14]
  fold change (FC): 40
MIA PaCa-2 [1]
  inhibition (INH): 80%

## CCCCCc1ccc(C#Cc2nc(C(N)=O)nn2[C@@H]2O[C@H](CO)[C@@H](O)[C@H]2O)cc1
MIA PaCa-2 [1]
  inhibition: inactive

## CCCCCc1ccc(C#Cc2nc(C(=O)OC)n([C@@H]3O[C@H](COC(C)=O)[C@@H](OC(C)=O)[C@H]3OC(C)=O)n2)cc1
MIA PaCa-2 [1]
  inhibition: inactive

## Nc1ccn([C@@H]2O[C@H](CO)[C@@H](O)C2(F)F)c(=O)n1 [GEMCITABINE]
MIA PaCa-2 [6]
  inhibition (INH): >90%
MIA PaCa-2 [1]
  inhibition (INH): <30%

## CCCCCc1ccc(-c2nc(C(N)=O)n([C@@H]3O[C@H](CO)[C@@H](O)[C@H]3O)n2)cc1
MIA PaCa-2 [1]
  inhibition: inactive

## CCCCCc1ccc(C#Cc2nc(C(N)=O)n(COCCO)n2)cc1
MIA PaCa-2 [1]
  inhibition: inactive

## COC(=O)c1nc(C#Cc2ccc(C(F)(F)F)cc2)nn1[C@@H]1O[C@H](COC(C)=O)[C@@H](OC(C)=O)[C@H]1OC(C)=O
MIA PaCa-2 [1]
  inhibition: inactive
